Bioassay records (PubChem)
Runt-CBFb FRET: inhibitors of human RUNX1 Runt domain binding to CBFb | inhibition, % at 20 µM | Q01196+Q13951 | AID 1496 | Cerulean-Runt/Venus-CBFb FRET ratio 530/480, 1 h | 0.46% of 220,000 active;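 active = inhibition over about 50% at 20 µM in the single-dose screen, limit read from the data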;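 note: 0% = DMSO wells and 100% = excess unlabeled CBFb competitor control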
Target sequence (Q01196 whole entry, looked up, the tested form may be a part): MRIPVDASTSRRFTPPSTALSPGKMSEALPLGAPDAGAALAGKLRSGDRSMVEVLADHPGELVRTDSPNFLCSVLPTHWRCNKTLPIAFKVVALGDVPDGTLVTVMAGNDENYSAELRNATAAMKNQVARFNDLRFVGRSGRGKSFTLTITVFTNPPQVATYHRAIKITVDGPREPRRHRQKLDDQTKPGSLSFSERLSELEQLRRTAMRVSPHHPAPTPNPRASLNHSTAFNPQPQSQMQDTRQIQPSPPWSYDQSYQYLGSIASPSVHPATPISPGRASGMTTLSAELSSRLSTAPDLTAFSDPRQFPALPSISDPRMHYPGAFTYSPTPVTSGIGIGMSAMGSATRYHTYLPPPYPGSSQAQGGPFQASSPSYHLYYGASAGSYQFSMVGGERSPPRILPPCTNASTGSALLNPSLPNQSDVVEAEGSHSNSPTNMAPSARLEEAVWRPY
Target sequence (Q13951 whole entry, looked up, the tested form may be a part): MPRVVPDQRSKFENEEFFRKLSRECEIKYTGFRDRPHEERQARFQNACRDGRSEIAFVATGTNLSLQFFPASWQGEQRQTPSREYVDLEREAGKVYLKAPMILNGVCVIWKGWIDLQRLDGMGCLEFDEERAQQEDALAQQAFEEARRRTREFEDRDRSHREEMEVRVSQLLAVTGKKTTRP
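Schedule: protein complex preformed 1 h, compound exposure 1 h, room temperature, dark; test system: Cerulean-labeled Runt domain protein; amount: 100 nM per protein; buffer or medium: Tris 50 mM pH 7.5, KCl, K2SO4, 0.01% BSA; read-out: loss of energy transfer signal; detection: FRET fluorescence; controls: 5 µM unlabeled CBFb as full-inhibition high control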
RanGTP-Impb inh: disruptors of Ran-importin-beta complex formation – biochemical, FRET, CFP-Ran, YFP-importin-beta, homogeneous, primary screen | cell-free CFP-Ran/YFP-importin-beta FRET ratio | inhibition, % (concentration not given with the values) | 1.1% of 300,000 active;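 active = more than half of the replicate wells show a fall in the fluorescence ratio signal beyond about 16%, limit read from the data, passing the limit was not always enough; inconclusive = exactly half of the replicate wells pass the set limit; inactive = fewer than half of replicates pass the limit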;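 note: 0% = DMSO wells and 100% = Ran loaded with GDP instead of GTP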
Hck Nef HTS: human Hck-Nef kinase inhibition | P08631 | Recombinant Hck-YEEI plus Nef, Z-Lyte FRET kinase assay | inhibition, % at 20 µM | 0.68% of 220,000 active | AID 463187;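 active = Hck-Nef kinase inhibition above about 50%, limit read from the data; inactive = inhibition below that limit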;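 note: 0% = DMSO with Hck plus Nef and 100% = Hck alone without Nef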
Runt-SMMHC FRET: Runt domain-CBFb-SMMHC interaction inhibition. Q01196+Q13951. Cerulean-Runt/Venus-CBFb-SMMHC FRET ratio 530/480, 1 h. inhibition, % at 20 µM. 0.74% of 220,000 active. AID 1434;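 active = mean inhibition across duplicate retests at 20 µM reaching about 50%, limit read from the data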;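 note: 0% = DMSO wells and 100% = wells with excess untagged CBFb-SMMHC; inhibitors lower the FRET ratio by blocking Runt binding to CBFb-SMMHC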
* = called active by the depositor; u = inconclusive; x = not tested or not shown. Hits are enriched below; roughly 1.9% of the tested compounds scored in any of these assays.

SMILES	Runt-CBFb FRET	RanGTP-Impb inh	Hck Nef HTS	Runt-SMMHC FRET
O=C(CN1CCN(C(=O)N2CCOCC2)CC1)Nc1cc(Cl)ccc1Cl	x	3	x	x
CC1(C)NC(=O)N(CC(=O)N2CCCC(C(F)(F)F)C2)C1=O (stereo unspecified)	x	2	x	x
O=c1c2ccccc2n(CC(O)CN2CCOCC2)c2ccccc12 (stereo unspecified)	x	79*	x	x
Cc1ccsc1C(=O)OCC(=O)Nc1sccc1C(N)=O	-2	1	10	-1
c1ccc2c(NCCc3c[nH]c4ccccc34)c3ccccc3nc2c1	x	91*	x	x
COc1cc(C(C)=O)ccc1Oc1ncnc2c1cnn2-c1ccc(F)cc1	-4	-2	0	-1
COc1ccc(N2CC(C)Cn3c2nc2c3c(=O)n(CCc3ccccc3)c(=O)n2C)cc1 (stereo unspecified)	-4	41*	x	-1
c1ccc(-c2ccc(-c3ccccn3)s2)nc1	-3	18*	-5	4
CCCC1CCc2c(c3ccccc3[nH]c2=O)O1 (stereo unspecified)	-4	u	3	-2
CC(=O)N(/N=C1\Sc2ccccc2C1=O)c1cccc(C)c1	-6	23*	-1	-8
CC(=O)NC12CC3CC(C1)CC(C(=O)NCc1ccc(C)cc1)(C3)C2	x	7	x	x
COC(=O)C1=CN(Cc2ccc(OC)cc2)C=C(C(=O)OC)C1c1ccsc1	68*	u	7	134*
CC(C)n1nc(C(=O)Nc2nc3ccccc3[nH]2)c2ccccc2c1=O	103*	-1	19	2
CCc1cc(=O)oc2cc(OC(=O)c3ccco3)ccc12	x	6	x	x
COc1cc(/C=C(\C#N)c2nc3ccccc3[nH]2)c([N+](=O)[O-])cc1OCc1ccccc1	38	9	0	83*
O=C(c1cc2c(=O)n3ccccc3nc2s1)N1CCN(Cc2ccc3c(c2)OCO3)CC1	26	-2	32	33
N=c1c(C(=O)NC2CCCC2)cc2c(=O)n3ccccc3nc2n1Cc1ccccc1	x	177*	x	x
COc1ccc2oc(=O)c(C(=O)NCC3CCCO3)cc2c1 (stereo unspecified)	12	9	3	23
O=C(NCc1ccco1)c1cnn2c1NC(c1ccccc1)CC2C(F)(F)F (stereo unspecified)	-2	-5	1	-7
O=c1cc(N2CCCC2)[nH]c(=O)n1-c1ccc(Cl)cc1	-88	59*	4	1
COc1ccc(CNC(=O)C2CCC(CNc3nc(=S)[nH]c4ccccc34)CC2)cc1 (stereo unspecified)	-3	0	23	-10
CC(=O)Nc1ccc(-c2ccc(NC(C)=O)cc2)cc1	0	-3	21	-2
N=c1c(C(=O)NCc2ccco2)cc2c(=O)n3ccccc3nc2n1CCc1ccccc1	12	130*	1	38
Cc1cc(SCC(=O)c2cccs2)nc2ccccc12	2	u	5	-3
Cc1c(Cl)c(=O)n2c(=O)c(Cl)c(C)n12	21	128*	-68	86*
SMILES	Runt-CBFb FRET	RanGTP-Impb inh	Hck Nef HTS	Runt-SMMHC FRET
Cn1c(=O)c2c(ncn2CC(COCc2ccccc2)OCc2ccccc2)n(C)c1=O (stereo unspecified)	-1	1	10	-4
COc1ccc(CC2NCCC3=CC(=O)CCC32)cc1O (stereo unspecified)	x	29*	x	x
O=C(Nc1nccs1)NC(C(F)(F)F)C(F)(F)F	-1	5	3	2
Cc1sc2c(c1C)C(O)=C(C(=O)Nc1ccccc1)S(=O)(=O)N2C	3	-4	-13	-5
COCCn1c(=N)c(S(=O)(=O)c2ccc(Br)cc2)cc2c(=O)n3ccccc3nc21	x	119*	x	x
Cc1nn(-c2ccccc2)c2sc(C(=O)NNC(=O)COc3cccc4ccccc34)cc12	-4	3	3	-3
O=C(Nc1ccc(-n2cccn2)cc1)C1CCCCN1Cc1cccc2c1OCO2 (stereo unspecified)	x	3	x	x
O=c1[nH]c2c(s1)C(c1ccccc1)C1C3CCC(C3)C1S2 (stereo unspecified)	4	26*	2	11
CCOC(=O)c1nn(-c2ccccc2F)c(-c2ccccc2)c1C(=O)c1ccccc1	0	2	-1	3
O=c1cc(N2CCOCC2)[nH]c(=O)n1-c1ccc(Cl)cc1	0	11	0	1
CCCCN1C2=C(C(=O)CC(C)(C)C2)C(c2ccccc2)C2=C1c1ccccc1C2=O (stereo unspecified)	-3	5	2	-9
N=c1oc2ccc3ccccc3c2cc1-c1nc(-c2ccccc2)cs1	22	73*	2	29
O=C(CN1CCOc2ccccc21)NCc1ccco1	4	u	2	-1
N#Cc1c(-c2ccccc2)cc2nc3ccccc3n2c1N	7	17*	5	10
O=C(NC1CCCCC1)c1cc(-c2cccc(Cl)c2)on1	x	-1	x	x
Cc1cc2c(c(=O)n1CCCn1ccnc1)C(c1ccco1)C(C#N)=C(N)O2 (stereo unspecified)	46	5	-1	108*
COc1ccc(C2C(C#N)=C(N)Oc3cc(C)n(Cc4ccco4)c(=O)c32)cc1 (stereo unspecified)	9	-6	-2	4
FC(F)(F)c1cc(-c2cccs2)nc2cc(-c3cccs3)nn12	-5	43*	15	-32
C/C(=N/NC(=O)c1ccncc1)c1cc2ccc(O)cc2oc1=O	19	x	5	63*
O=c1c(Oc2ccccc2Br)c(C(F)(F)F)oc2c(CN3CCCC3)c(O)ccc12	-8	51*	0	-23
CCC(=O)NC(=S)NNC(=O)c1ccc(O)cc1	x	-2	20	x
O=C(COC(=O)c1ccc(O)cc1)NCc1ccc2c(c1)OCO2	0	1	25	0
COc1ccc(OC)c(C2C3=C(CCCC3=O)Nc3c2c(=O)n(C)c(=O)n3C)c1 (stereo unspecified)	33	3	6	73*
Cc1cc(NC(=O)CN2CCc3ccccc3C2)nc2c1c(=O)oc1ccccc12	-1	11	6	-3
COC(=O)CC1COc2ccccc2N1C(=O)c1ccc(Cl)cc1 (stereo unspecified)	-1	179*	0	1
CC(C)N1CCN(C(=O)c2ccc(OC3CCN(CCc4ccccc4)CC3)cc2)CC1	x	3	x	x
COc1cc(-c2cc3nc4ccccc4n3c(N)c2C#N)cc(OC)c1OC	7	25*	50	15
CCCCNC(=O)c1cc2c(=O)n3cccc(C)c3nc2n(Cc2ccccc2)c1=N	12	188*	10	62*
O=C(O)CC(C(=O)O)N1C(=O)/C(=C/C=C/c2ccco2)SC1=S (stereo unspecified)	39	-5	71*	-2
